pIC50: −log10 of the molar value.
What was measured:
Rattus norvegicus [1] = organism: Rattus norvegicus; assay: Inhibition of rat kidney ALR1 at 100 uM using sodium D-glucuronate as substrate incubated for 1 min and measured up to 4 mins using H2O-dissolved compound by spectrophotometric analysis relative to control
Summary of the method: (§1)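 ALR1 purified from kidneys of male Wistar rats (8–9 weeks, 200–230 g); reduction of D-glucuronate monitored. Inhibitor dissolved in water. I (%) is inhibition at 100 μM inhibitor. Same enzyme batch throughout. Values are means of two measurements or mean ± SD of at least three.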

Rattus norvegicus [2] = organism: Rattus norvegicus; assay: Selectivity index, ratio of IC50 for rat kidney ALR1 using sodium D-glucuronate as substrate incubated for 1 min and measured up to 4 mins using H2O-dissolved compound to IC50 for rat lens ALR2 using D,L-glyceraldehyde as substrate incubated for 1 min and measured up to 4 mins using H2O-dissolved compound
Summary of the method: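 Selectivity factor computed as IC50(ALR1, rat kidney, D-glucuronate) divided by IC50(ALR2, rat lens, D,L-glyceraldehyde), both measured with compounds in water.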

[3] = Inhibition of rat kidney ALR1 using sodium D-glucuronate as substrate incubated for 1 min and measured up to 4 mins using H2O-dissolved compound by spectrophotometric analysis; summary of the method: as §1
[4] = biological target: T1, Aldo-keto reductase family 1 member B1 (Rattus norvegicus, UniProt P07943); assay: Inhibition of rat lens ALR2 using D,L-glyceraldehyde as substrate incubated for 1 min and measured up to 4 mins using 1% DMSO-dissolved compound by spectrophotometric analysis
Summary of the method: (§2)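 ALR2 purified from lenses of male Wistar rats (8–9 weeks, 200–230 g); in vitro reduction of D,L-glyceraldehyde (5.0 mM) monitored. Solvent was water or 1% DMSO. Same enzyme batch throughout. IC50 is the mean of two measurements or mean ± SD of at least three.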

[5] = biological target: T1, Aldo-keto reductase family 1 member B1; assay: Inhibition of rat lens ALR2 using D,L-glyceraldehyde as substrate incubated for 1 min and measured up to 4 mins using H2O-dissolved compound by spectrophotometric analysis; summary of the method: as §2
[6] = Antioxidant activity assessed as DPPH radical scavenging activity by measuring reduction in absorbance at 200 uM after 30 mins (reference value: 0.013 +/- 0.012); type: functional
Summary of the method: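 Stable DPPH radical, 50 μM in ethanol, incubated without (blank) or with test compound at 200 μM; absorbance decline at 518 nm read after the initial 30-min interval. Mean ± SD of at least three measurements.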

Homo sapiens = organism: Homo sapiens; assay: Selectivity index, ratio of IC50 for human AKR1B10 to IC50 for human AKR1B1 expressed in Escherichia coli
Summary of the method: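 Ratio of IC50s against recombinant human AKR1B10 and AKR1B1, each measured without DMSO as inhibition of DL-glyceraldehyde reduction. AKR1B10 used 5 mM substrate, 0.12 mM nicotinamide adenine dinucleotide phosphate cofactor and 10 μg/mL protein. AKR1B1 used the rat-lens ALR2 assay conditions at 5 μg/mL protein. IC50s are mean ± SD of at least three measurements.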

[7] = biological target: T1, Aldo-keto reductase family 1 member B1; assay: Inhibition of rat lens ALR2 using methylglyoxal as substrate incubated for 1 min and measured up to 4 mins by spectrophotometric analysis
Summary of the method: (§3)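 Rat lens ALR2 with methylglyoxal (0.5 mM), 4-hydroxynonenal (0.5 mM) or GS-HNE (1.0 mM). IC50 is mean ± SD of at least three measurements.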

[8] = biological target: T1, Aldo-keto reductase family 1 member B1; assay: Inhibition of rat lens ALR2 using 4-hydroxynonenal glutathione as substrate incubated for 1 min and measured up to 4 mins by spectrophotometric analysis; summary of the method: as §3
[9] = biological target: T1, Aldo-keto reductase family 1 member B1; assay: Inhibition of rat lens ALR2 using 4-hydroxynonenal as substrate incubated for 1 min and measured up to 4 mins by spectrophotometric analysis; summary of the method: as §3
[10] = biological target: Aldo-keto reductase family 1 member B1 (Homo sapiens, UniProt P15121); assay: Inhibition of human AKR1B1 expressed in Escherichia coli using D,L-glyceraldehyde as substrate incubated for 1 min and measured up to 4 mins using by spectrophotometric analysis
[11] = biological target: Aldo-keto reductase family 1 member B10 (Homo sapiens, UniProt O60218); assay: Inhibition of human AKR1B10 using D,L-glyceraldehyde as substrate incubated for 1 min and measured up to 4 mins using by spectrophotometric analysis
Summary of the method: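 Human recombinant AKR1B10 at 10 μg/mL protein with 5 mM DL-glyceraldehyde substrate and 0.12 mM NADPH cofactor. Run without DMSO. IC50 is mean ± SD of at least three measurements.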

[12] = biological target: T2, Sorbitol dehydrogenase (Ovis aries) (UniProt P07846); assay: Inhibition of sheep liver sorbitol dehydrogenase at 100 uM using sorbitol as substrate measured for 4 mins in presence of NAD+ by spectrophotometric analysis relative to control
T2 sequence (whole entry): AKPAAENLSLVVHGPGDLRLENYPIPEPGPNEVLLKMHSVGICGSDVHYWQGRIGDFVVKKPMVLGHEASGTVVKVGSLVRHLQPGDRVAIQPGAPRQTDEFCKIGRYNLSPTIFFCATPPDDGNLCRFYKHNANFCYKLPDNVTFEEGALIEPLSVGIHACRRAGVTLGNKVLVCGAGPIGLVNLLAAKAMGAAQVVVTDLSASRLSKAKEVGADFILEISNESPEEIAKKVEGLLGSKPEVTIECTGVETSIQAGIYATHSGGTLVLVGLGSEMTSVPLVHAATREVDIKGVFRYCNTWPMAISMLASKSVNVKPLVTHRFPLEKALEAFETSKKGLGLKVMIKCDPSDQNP

[13] = biological target: Aldo-keto reductase family 1 member B1 (Rattus norvegicus) (UniProt P07943); assay: Inhibition of ALR2 in rat lens assessed as reduction in sorbitol accumulation preincubated for 30 mins followed by D-glucose addition and measured after 3 hrs by resazurin based fluorescence analysis
Summary of the method: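 Isolated eye lenses from female Wistar rats (9–10 weeks, 210–250 g) incubated with 50 mM glucose, alongside glucose-free and glucose-only controls. Inhibitor at 1, 10, 50 and 100 μM; lens sorbitol measured. Mean ± SEM of at least five independent incubations.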

Aldo-keto reductase family 1 member B10, sequence (O60218 whole entry): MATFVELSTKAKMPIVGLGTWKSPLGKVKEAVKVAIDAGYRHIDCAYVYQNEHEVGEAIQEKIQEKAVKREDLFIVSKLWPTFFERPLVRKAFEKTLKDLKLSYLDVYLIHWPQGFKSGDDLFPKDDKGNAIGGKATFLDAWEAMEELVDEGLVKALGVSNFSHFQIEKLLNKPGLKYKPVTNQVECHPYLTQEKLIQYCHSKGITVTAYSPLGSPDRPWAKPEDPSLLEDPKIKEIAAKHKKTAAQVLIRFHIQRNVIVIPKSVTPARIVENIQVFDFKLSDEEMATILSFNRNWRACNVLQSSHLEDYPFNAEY

Compound | inhibition (Rattus norvegicus [1]) [%] | Ratio IC50 (Rattus norvegicus [2]) | pIC50 [3] | pIC50 [4] | pIC50 [5] | Reduction in absorbance at 518 nm (DPPH) [6] | Ratio IC50 (Homo sapiens) | pIC50 [7] | pIC50 [8] | pIC50 [9] | pIC50 [10] | pIC50 [11] | inhibition [12] [%] | inhibition [13]
O=C(O)Cn1c2ccccc2c2nn(Cc3ccccc3)c(=O)nc21 | 37.8 | > 230 | < 4.00 | 6.10 | 6.36 |  |  |  |  |  |  |  |  | 
O=C(O)Cn1nc2c3ccccc3n(CC(=O)O)c2nc1=O |  | 168 | 4.69 | 6.63 | 6.92 |  |  |  |  |  |  |  |  | 
O=C(O)Cn1c2ccccc2c2nnc(S)nc21 |  |  | 4.46 |  |  | 0.219 |  |  |  |  |  |  |  | 
COCn1nc2c3ccccc3n(CC(=O)O)c2nc1=O | 13.4 | > 1180 | < 4.00 | 6.93 | 7.07 | 0.042 |  |  |  |  |  |  |  | 
COc1ccc2[nH]cc(CCNC(C)=O)c2c1 |  |  |  |  |  | 0.022 |  |  |  |  |  |  |  | 
O=C(O)Cn1c2ccccc2c2n[nH]c(=O)nc21 | 24 | > 2380 | < 4.00 | 7.29 | 7.38 | 0.057 | > 850 | 7.40 | 6.53 | 6.67 | 7.18 | 4.25 | 0.9 | Dose-dependent effect

Source: ChEMBL document CHEMBL4376851 (J Med Chem, 2020)
